Experimental findings from ChEMBL document CHEMBL1146549, “Five new cassane diterpenes from Myrospermum frutescens with activity against Trypanosoma cruzi” (J Nat Prod, 2003) are described below.

The structures appear in SMILES notation.

Experiment [1] has as its system Trypanosoma cruzi. As to the kind of experiment: Antitrypanosomal activity against Trypanosoma cruzi Tulahuen clone C4 trypomastigotes in HFF after 7 days by beta-galactosidase reporter gene assay. It is filed as functional, organism-based. To be noted: 168 h. Put shortly:
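HFF seeded at 1 × 10^3/well in RPMI-1640 without phenol red plus 10% fetal calf serum, overnight. βGal-expressing trypomastigotes added at 1 × 10^3/well, overnight, then serial dilutions (final 50, 10, 2 µg/mL). DMSO ≤0.1% final; vehicle control. Read at 7 days post-infection: CPRG 100 µM, Nonidet P-40 0.1% final, 4-6 h at 37 °C, OD 570 nm. Duplicates, ≥3 experiments, SD.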

Experiment [2] has as its system Trypanosoma cruzi. As to the kind of experiment: Antitrypanosomal activity against Trypanosoma cruzi epimastigotes after 3 days. To be noted: 72 h. The class given is functional, organism-based. Put shortly:
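Recombinant epimastigotes grown in LIT medium with 10% calf serum at 28 °C, seeded at 1 × 10^5/mL with test compounds. After 3 days, CPRG and Nonidet P-40 added as in the intracellular assay, OD 570 nm. Amphotericin B as positive control. IC50 derived as in the intracellular assay.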

A short description of experiment [3]: Ratio of IC50 for HFF to IC50 for Trypanosoma cruzi Tulahuen clone C4 trypomastigotes.
In another experiment the test system is HFF. As to the kind of experiment: Cytotoxicity against HFF after 3 days by MTT assay. The class given is cell-based. To be noted: Homo sapiens, 72 h. The method in brief: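 Primary human foreskin fibroblasts adhered to 96-well plates, exposed to compounds, and viability assessed by MTT reduction after 3 days at 37 °C in CO2. IC50 derived as in the intracellular assay.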

The nature of experiment [4]: Ratio of IC50 for HFF to IC50 for Trypanosoma cruzi epimastigotes.

For `C=CC1=C(C)[C@@H]2C[C@@H](O)[C@H]3[C@](C)(CO)CCC[C@]3(C)[C@H]2CC1`, the concentration for half-maximal inhibition (IC50) with Trypanosoma cruzi [1] amounted to 16.6 µM; in the experiment with Trypanosoma cruzi [2], 56 µM; in the experiment with HFF, 148 µM. Besides, the Ratio IC50 in experiment [3] stood at 9.
In the experiment on Trypanosoma cruzi [2], `C=CC1=C(C)[C@@H]2C[C@@H](OC(C)=O)[C@H]3[C@](C)(COC(C)=O)CCC[C@]3(C)[C@H]2CC1` came in with an IC50 of 59 µM.
Same read-out and setting: the value for `C=CC1=C(C)[C@@H]2CC[C@H]3[C@@](COC(C)=O)(C(=O)O)CCC[C@]3(C)[C@H]2CC1` was 104 µM.
`C=CC1=C(C)[C@@H]2C[C@@H](O)[C@H]3[C@](C)(COC(C)=O)CCC[C@]3(C)[C@H]2CC1`: the IC50 in the experiment with Trypanosoma cruzi [1] was 25.9 µM; in the experiment with Trypanosoma cruzi [2], 11.5 µM; with HFF it was 118 µM. The Ratio IC50 in experiment [4] is 10.
`CC1CS(=O)(=O)CCN1/N=C/c1ccc([N+](=O)[O-])o1` (stereo not given) [NIFURTIMOX] yielded an IC50 in the experiment on Trypanosoma cruzi [1] of 11 µM. In other words, the double-digit micromolar range.
Turning to `C=CC1=C(C)[C@@H]2CC[C@H]3[C@](C)(CO)CCC[C@]3(C)[C@H]2CC1`, the IC50 in the experiment on Trypanosoma cruzi [1] is 17.4 µM; in the experiment on Trypanosoma cruzi [2] it was 48.6 µM; in the experiment with HFF, 149 µM. The Ratio IC50 in experiment [3] amounted to 9.
`C[C@@H]1[C@H](O)[C@@H](C)/C=C/C=C/C=C/C=C/C=C/C=C/C=C/[C@H](O[C@@H]2O[C@H](C)[C@@H](O)[C@H](N)[C@@H]2O)C[C@@H]2O[C@](O)(C[C@@H](O)C[C@@H](O)[C@H](O)CC[C@@H](O)C[C@@H](O)CC(=O)O[C@H]1C)C[C@H](O)[C@H]2C(=O)O` [AMPHOTERICIN B] returned an IC50 with Trypanosoma cruzi [2] of 1 µM.
In the experiment on Trypanosoma cruzi [2], `C=CC1=C(C)[C@@H]2CC(=O)[C@H]3[C@](C)(CO)CCC[C@]3(C)[C@H]2CC1` registered an IC50 of 36 µM.
On to `C=C[C@@]1(O)CC[C@H]2[C@@H](C[C@@H](O)[C@H]3[C@](C)(COC(C)=O)CCC[C@]23C)C1=C`, for which the IC50 in the experiment with Trypanosoma cruzi [1] was determined as 35.8 µM; in the experiment with Trypanosoma cruzi [2], 16.5 µM; in the experiment on HFF, 124 µM.
